Measured values from ChEMBL document CHEMBL2177078, “New positron emission tomography (PET) radioligand for imaging σ-1 receptors in living subjects” (J Med Chem, 2012).
pKi: −log10 of the molar value. Active and inactive are the calls of the source. The rule behind the calls is not given here.

Key:
[1] = Displacement of [3H]di-o-tolylguanidine from Sigma2 receptor in rat liver homogenate; type: tissue-based
Method in brief: (§1)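 Competition binding of unlabeled ligand in rat brain or rat liver homogenates. S2R binding run in the presence of 300 nM 1 to mask S1R sites. Liver assays run on a 96-well platform.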

[2] = Displacement of [3H]di-o-tolylguanidine from Sigma2 receptor in rat brain homogenate; type: tissue-based; method in brief: as §1
[3] = molecular target: T1, Sigma non-opioid intracellular receptor 1 (Rattus norvegicus, UniProt Q9R0C9); assay: Displacement of [3H](+)-pentazocine from Sigma1 receptor in rat brain homogenate; type: tissue-based
[4] = Binding affinity to acetylcholine esterase at 100 nM
[5] = Binding affinity to sodium channel site 2 at 100 nM
[6] = Binding affinity to calcium channel L type at 100 nM
[7] = Binding affinity to alpha bungarotoxin insensitive neuronal nicotinic receptor at 100 nM
[8] = Binding affinity to peripheral muscarinic receptor at 100 nM
[9] = molecular target: T2, Muscarinic acetylcholine receptor M2 (Homo sapiens) (UniProt P08172); assay: Binding affinity to muscarinic M2 receptor at 100 nM
T2 sequence (whole entry): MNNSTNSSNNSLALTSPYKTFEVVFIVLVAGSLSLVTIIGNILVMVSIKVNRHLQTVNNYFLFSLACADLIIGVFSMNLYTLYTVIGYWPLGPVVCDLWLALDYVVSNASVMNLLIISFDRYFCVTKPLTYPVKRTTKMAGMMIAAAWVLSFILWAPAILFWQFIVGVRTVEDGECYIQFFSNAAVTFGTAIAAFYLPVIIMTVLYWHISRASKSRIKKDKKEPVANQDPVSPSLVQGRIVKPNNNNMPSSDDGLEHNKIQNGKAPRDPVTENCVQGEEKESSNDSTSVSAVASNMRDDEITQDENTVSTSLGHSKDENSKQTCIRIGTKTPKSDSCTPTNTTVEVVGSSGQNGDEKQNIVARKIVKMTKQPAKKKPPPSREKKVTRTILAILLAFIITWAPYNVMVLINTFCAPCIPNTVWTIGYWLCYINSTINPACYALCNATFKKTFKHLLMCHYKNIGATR

[10] = molecular target: Histamine H2 receptor (Homo sapiens) (UniProt P25021); assay: Binding affinity to histamine H2 receptor at 100 nM
[11] = Binding affinity to alpha-2 adrenergic receptor at 100 nM
[12] = molecular target: Sigma non-opioid intracellular receptor 1 (Homo sapiens) (UniProt Q99720); assay: Binding affinity to Sigma1 receptor overexpressed in CHO cells after 30 to 120 mins by gamma counting; type: cell-based; conditions: tested as the 18F-labelled form
Method in brief: (§2)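 CHO cells grown in Ham's F-12, seeded 2 × 10^5 per well, transfected 24 h later with 0.8 μg empty pcDNA (control) or 0.8 μg S1R (OPRS1) DNA; medium refreshed at 12 h. At 24 h post-transfection, exposed to [18F] tracer (2 μCi/well) for 30 and 120 min, triplicate wells. Washed twice with cold PBS, lysed in 1 N NaOH, gamma counted; normalized to Bradford protein.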

[13] = molecular target: Sigma non-opioid intracellular receptor 1 (Homo sapiens) (UniProt Q99720); assay: Binding affinity to Sigma1 receptor overexpressed in CHO cells after 120 mins by gamma counting relative to control; type: cell-based; conditions: tested as the 18F-labelled form
Method in brief: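 CHO cells grown in Ham's F-12, 2 × 10^5 per well, transfected 24 h later with 0.8 μg empty pcDNA (control) or S1R (OPRS1) cDNA; medium refreshed at 12 h. At 24 h post-transfection, 2 μCi [18F] tracer per well; triplicates; 30 and 120 min uptake, two cold PBS washes, 1 N NaOH lysis, γ counting, normalized to Bradford protein.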

[14] = molecular target: T1, Sigma non-opioid intracellular receptor 1; assay: Displacement of [3H](+)-pentazocine from Sigma1 receptor in rat liver homogenate; type: tissue-based
[15] = molecular target: Sodium-dependent noradrenaline transporter (Homo sapiens) (UniProt P23975); assay: Binding affinity to norepinephrine transporter at 100 nM
[16] = test system: CHO; assay: Cellular uptake in CHO cells after 30 to 120 mins by liquid scintillation counting; type: ADME, cell-based, Cricetulus griseus; conditions: chinese hamster
Method in brief: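 Uptake in CHO cells in Ham's F-12, empty-pcDNA or S1R-transfected (0.8 μg DNA, 2 × 10^5 cells/well). [18F]13 at 2 μCi per well or [3H]1, 30 and 120 min, triplicate. Cells washed with cold PBS and lysed in 1 N NaOH. Counted by gamma counter (18F) or liquid scintillation (3H), normalized to Bradford protein.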

[17] = organism: Mus musculus; assay: Biodistribution in mouse corpus callosum at 200 uCi after 60 mins by autoradiography; type: ADME, organism-based; conditions: in vivo, 1 h
Method in brief: (§3)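 Mice injected iv with 200-250 μCi tracer; brains taken 60 min later after saline perfusion, snap frozen and cut as 12 μm sagittal sections. Sections air-dried 10 min, exposed to 18F-sensitive phosphor screens 12 h at 4 °C, then imaged; anatomy confirmed by Nissl staining. Blocking arm given BD1047 (1 mg/kg) 10 min before tracer.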

[18] = test system: Cerebellum; assay: Biodistribution in mouse cerebellum at 200 uCi after 60 mins by autoradiography; type: ADME, organism-based; conditions: in vivo, 1 h; method in brief: as §3
[19] = test system: Hippocampus; assay: Biodistribution in mouse hippocampus at 200 uCi after 60 mins by autoradiography; type: ADME, organism-based; conditions: in vivo, 1 h; method in brief: as §3
[20] = test system: Cortex; assay: Biodistribution in mouse cortex at 200 uCi after 60 mins by autoradiography; type: ADME, organism-based; conditions: in vivo, 1 h; method in brief: as §3
[21] = organism: Mus musculus; assay: Biodistribution in mouse brain facial nucleus at 200 uCi after 60 mins by autoradiography; type: ADME, organism-based; conditions: in vivo, 1 h; method in brief: as §3
[22] = test system: Brain; assay: Drug uptake in Balb C mouse brain at 630-690 uCi, iv after 60 mins by HPLC analysis; type: ADME, organism-based; conditions: in vivo, 1 h
Method in brief: (§4)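 Balb C mice (n=2 per time point) received 630-690 μCi tracer iv; brain and liver collected at 30 and 60 min. Tissue homogenized in 500 μL ice-cold acetonitrile, centrifuged 9,400 g for 4 min. Supernatants run on reversed-phase radio-HPLC; percent intact parent = parent peak area/total peak area × 100, decay corrected to dosing. Extraction efficiency checked by gamma counting.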

[23] = test system: Liver; assay: Drug uptake in Balb C mouse liver at 630-690 uCi, iv after 60 mins by HPLC analysis; type: ADME, organism-based; conditions: in vivo, 1 h; method in brief: as §4
[24] = test system: Brain; assay: Drug uptake in Balb C mouse brain at 630-690 uCi, iv after 30 mins by HPLC analysis; type: ADME, organism-based; conditions: in vivo, 0.5 h; method in brief: as §4
[25] = test system: Liver; assay: Drug uptake in Balb C mouse liver at 630-690 uCi, iv after 30 mins by HPLC analysis; type: ADME, organism-based; conditions: in vivo, 0.5 h; method in brief: as §4
[26] = test system: Brain; assay: Biodistribution in mouse brain at 200 uCi administered 10 mins post BD1047 treatment measured after 60 mins by autoradiography; type: ADME, organism-based; conditions: in vivo, 1 h; method in brief: as §3
[27] = organism: Mus musculus; assay: Biodistribution in mouse midbrain at 200 uCi after 60 mins by autoradiography; type: ADME, organism-based; conditions: in vivo, 1 h; method in brief: as §3
[28] = test system: Brain; assay: Biodistribution in mouse brain assessed as reduction in compound uptake at 95-125 uCi, iv administered 10 mins post BD1047 treatment measured after 60 mins by PET imaging; type: ADME, organism-based; conditions: in vivo, 1 h
Method in brief: (§5)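 Normal Balb C mice (20-30 g) under isoflurane (3% induction, 1-3% maintenance). […] Dynamic list-mode microPET acquisition started just before injection and ran 60 min; images reconstructed by 2D OSEM, whole-brain time-activity curves.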

[29] = test system: Brain; assay: Biodistribution in mouse brain assessed as reduction in compound uptake at 95-125 uCi, iv administered 10 mins post FTC-146 treatment measured after 60 mins by PET imaging; type: ADME, organism-based; conditions: in vivo, 1 h
Method in brief: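 Normal Balb C mice (20-30 g) under isoflurane (3% induction, 1-3% maintenance). […] Dynamic microPET list-mode acquisition for 60 min, OSEM reconstruction. Whole-brain uptake from time-activity curves, reduction read at 60 min.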

[30] = test system: CHO; assay: Cellular uptake in CHO cells after 30 to 120 mins by gamma counting; type: ADME, cell-based, Cricetulus griseus; conditions: chinese hamster; method in brief: as §2
[31] = test system: Brain; assay: Biodistribution in mouse brain at 95-125 uCi, iv by PET imaging; type: ADME, organism-based; conditions: in vivo; method in brief: as §5
[32] = test system: Brain; assay: Biodistribution in mouse brain assessed as reduction in compound uptake at 95-125 uCi, iv administered 10 mins post haloperidol treatment measured after 60 mins by PET imaging; type: ADME, organism-based; conditions: in vivo, 1 h; method in brief: as §5

T1 sequence (Q9R0C9 whole entry): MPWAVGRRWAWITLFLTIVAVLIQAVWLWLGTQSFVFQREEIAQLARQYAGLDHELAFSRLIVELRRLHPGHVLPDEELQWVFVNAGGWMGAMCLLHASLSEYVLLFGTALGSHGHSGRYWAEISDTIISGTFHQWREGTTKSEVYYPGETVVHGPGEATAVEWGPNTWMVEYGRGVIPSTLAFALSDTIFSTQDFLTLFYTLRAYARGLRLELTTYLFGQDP
Chain of Sigma non-opioid intracellular receptor 1 (Homo sapiens) (Q99720 whole entry): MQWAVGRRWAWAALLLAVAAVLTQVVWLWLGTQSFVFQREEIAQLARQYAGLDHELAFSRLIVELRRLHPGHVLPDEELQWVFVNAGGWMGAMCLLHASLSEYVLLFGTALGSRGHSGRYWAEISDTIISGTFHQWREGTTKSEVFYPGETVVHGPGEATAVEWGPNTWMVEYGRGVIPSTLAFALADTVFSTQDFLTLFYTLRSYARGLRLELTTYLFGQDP
Chain of Histamine H2 receptor (Homo sapiens) (P25021 whole entry): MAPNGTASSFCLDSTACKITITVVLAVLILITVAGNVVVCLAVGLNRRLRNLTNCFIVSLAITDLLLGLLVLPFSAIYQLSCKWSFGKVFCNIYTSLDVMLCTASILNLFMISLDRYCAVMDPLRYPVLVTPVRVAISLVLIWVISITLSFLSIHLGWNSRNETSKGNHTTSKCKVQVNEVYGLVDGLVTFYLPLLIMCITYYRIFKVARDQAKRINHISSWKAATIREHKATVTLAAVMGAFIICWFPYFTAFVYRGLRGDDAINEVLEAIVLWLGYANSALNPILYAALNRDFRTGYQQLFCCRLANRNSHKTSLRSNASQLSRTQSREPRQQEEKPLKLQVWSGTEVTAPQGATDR
Chain of Sodium-dependent noradrenaline transporter (Homo sapiens) (P23975 whole entry): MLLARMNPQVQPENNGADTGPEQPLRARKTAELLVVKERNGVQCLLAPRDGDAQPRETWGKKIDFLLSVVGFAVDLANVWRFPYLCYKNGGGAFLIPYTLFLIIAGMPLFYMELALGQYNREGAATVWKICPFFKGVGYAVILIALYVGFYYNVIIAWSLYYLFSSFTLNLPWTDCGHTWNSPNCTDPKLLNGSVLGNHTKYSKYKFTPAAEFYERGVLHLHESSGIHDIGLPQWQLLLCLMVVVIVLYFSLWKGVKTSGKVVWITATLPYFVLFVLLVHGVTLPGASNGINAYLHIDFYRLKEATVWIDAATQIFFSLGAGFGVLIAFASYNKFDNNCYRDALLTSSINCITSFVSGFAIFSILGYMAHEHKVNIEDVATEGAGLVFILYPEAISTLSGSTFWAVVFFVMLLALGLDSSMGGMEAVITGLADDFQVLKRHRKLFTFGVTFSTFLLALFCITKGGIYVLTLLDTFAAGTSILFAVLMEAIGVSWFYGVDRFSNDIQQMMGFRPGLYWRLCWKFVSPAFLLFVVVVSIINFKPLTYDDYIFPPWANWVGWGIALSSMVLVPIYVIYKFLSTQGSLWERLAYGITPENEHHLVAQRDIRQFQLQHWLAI

**Q.** What does the source list for `CCCc1ccc2c(c1)sc(=O)n2CCN1CCCCCC1`?
**A.** pKi [1]: 6.61; pKi [2]: 6.20; pKi [3]: 8.77

**Q.** With `O=c1sc2cc(CCCF)ccc2n1CCN1CCCCCC1` as the molecule, how does the Activity [4] read?
**A.** Its Activity is under 50%.

**Q.** And the Activity [5]?
**A.** Its Activity is under 50%.

**Q.** What about the Activity [6] of the same molecule?
**A.** The Activity was under 50%.

**Q.** What about the Activity [7] of the same molecule?
**A.** The Activity was under 50%.

**Q.** What about the Activity [8] of the same molecule?
**A.** Its Activity is under 50%.

**Q.** And the Activity [9]?
**A.** The Activity was under 50%.

**Q.** And the Activity [10]?
**A.** Its Activity is under 50%.

**Q.** And the Activity [11]?
**A.** The Activity was under 50%.

**Q.** And the Activity [12]?
**A.** Its Activity is “Active”.

**Q.** What about the fold change (FC) [13] of the same molecule?
**A.** The fold change (FC) was 4.

**Q.** And the pKi [1]?
**A.** Its pKi is 6.33.

**Q.** And the pKi [14]?
**A.** Its pKi is 9.02.

**Q.** And the Activity [15]?
**A.** The Activity was under 50%.

**Q.** Which Drug uptake [16] does the source give for `[3H]c1cc2c(c([3H])c1O)[C@@]1(C)CCN(CC=C(C)C)[C@@H](C2)[C@H]1C` here?
**A.** Its Drug uptake is “Active”.

**Q.** Which Drug uptake [17] does the source give for `O=c1sc2cc(CCC[18F])ccc2n1CCN1CCCCCC1` here?
**A.** Its Drug uptake is “Not Active”.

**Q.** And the Drug uptake [18]?
**A.** Its Drug uptake is “Active”.

**Q.** And the Drug uptake [19]?
**A.** Its Drug uptake is “Active”.

**Q.** What about the Drug uptake [20] of the same molecule?
**A.** Its Drug uptake is “Active”.

**Q.** What about the Drug uptake [21] of the same molecule?
**A.** The Drug uptake was “Active”.

**Q.** And the Drug uptake [22]?
**A.** Its Drug uptake is 100%.

**Q.** What about the Drug uptake [23] of the same molecule?
**A.** The Drug uptake was 27%.

**Q.** What about the Drug uptake [24] of the same molecule?
**A.** The Drug uptake was 100%.

**Q.** And the Drug uptake [25]?
**A.** The Drug uptake was 34%.

**Q.** And the Drug uptake [26]?
**A.** The Drug uptake was “Not Active”.

**Q.** What about the Drug uptake [27] of the same molecule?
**A.** The Drug uptake was “Active”.

**Q.** What about the Drug uptake [28] of the same molecule?
**A.** The Drug uptake was 81%.

**Q.** What about the Drug uptake [29] of the same molecule?
**A.** Its Drug uptake is 82%.

**Q.** What about the Drug uptake [30] of the same molecule?
**A.** The Drug uptake was “Active”.

**Q.** And the Drug uptake [31]?
**A.** Its Drug uptake is “Active”.

**Q.** And the Drug uptake [32]?
**A.** Its Drug uptake is 80%.
